# Measurements from ChEMBL document CHEMBL4257525, “Synthesis and biological evaluation of new 3-amino-2-azetidinone derivatives as anti-colorectal cancer agents” (Medchemcomm, 2018).
# pIC50: −log10 of the molar value.
# What was measured:
# SW48 = experiment: Antiproliferative activity against human SW48 cells after 72 hrs by MTT assay; format: functional, cell-based; conditions: SW48, 72 h
# How it was run: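 SW48 colorectal adenocarcinoma cells grown in RPMI-1640 with 10% FBS, 2 mM L-glutamine and penicillin/streptomycin at 37 °C, 5% CO2. 8000 cells per well exposed to a range of compound concentrations (in DMSO) for 72 h. MTT then added for 2 h at 37 °C, formazan solubilized, absorbance read at 570 nm. Triplicates in three independent experiments. IC50 from a four-parameter logistic fit against 0.1% DMSO controls.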
# [1] = Inhibition of porcine brain tubulin polymerization measured for 15 mins by spectrophotometric method; parameters: species or system Sus scrofa
# How it was run: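 Lyophilized purified tubulin resuspended at 2.5 mg mL-1 in assembly buffer (80 mM PIPES pH 6.9, 1 mM MgCl2, 2 mM EGTA, 10% glycerol), mixed with 1 mM GTP and varying compound concentrations; 0.2% v/v DMSO vehicle control. Assembly read at 340 nm, 37 °C. IC50 = concentration inhibiting polymerization by 50%, from four-parameter logistic fit.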
SMILES,pIC50 (SW48),pIC50 [1]
COc1ccc([C@H]2[C@H](NC(=O)c3ccc(Cl)cc3)C(=O)N2c2cc(OC)c(OC)c(OC)c2)cc1O,6.57,
COc1ccc(C(=O)N[C@@H]2C(=O)N(c3cc(OC)c(OC)c(OC)c3)[C@H]2c2ccc(OC)c(O)c2)cc1 (relative stereo),6.96,
COc1ccc([C@H]2[C@H](NC(=O)C3CCCCC3)C(=O)N2c2cc(OC)c(OC)c(OC)c2)cc1O (relative stereo),6.61,
COc1ccc([C@H]2[C@H](NC(=O)c3cc(OC)c(OC)c(OC)c3)C(=O)N2c2cc(OC)c(OC)c(OC)c2)cc1O (relative stereo),6.25,
COc1ccc([C@H]2[C@H](NC(=O)c3ccc4ccccc4c3)C(=O)N2c2cc(OC)c(OC)c(OC)c2)cc1O (relative stereo),6.66,
COc1ccc([C@H]2[C@H](NC(=O)c3ccc(F)cc3)C(=O)N2c2cc(OC)c(OC)c(OC)c2)cc1O (relative stereo),6.42,

# Now those with a higher pIC50 (SW48), led by results:
pIC50 (SW48),pIC50 [1],SMILES
7.04,,COc1ccc([C@H]2[C@H](NC(=O)[C@H](C)N)C(=O)N2c2cc(OC)c(OC)c(OC)c2)cc1O (relative stereo)
7.31,,COc1ccc([C@H]2[C@H](NC(=O)Cc3c[nH]c4ccccc34)C(=O)N2c2cc(OC)c(OC)c(OC)c2)cc1O (relative stereo)
7.73,,COc1ccc([C@H]2[C@H](NC(=O)c3ccco3)C(=O)N2c2cc(OC)c(OC)c(OC)c2)cc1O (relative stereo)
7.85,5.30,COc1ccc([C@H]2[C@H](NC(C)=O)C(=O)N2c2cc(OC)c(OC)c(OC)c2)cc1O (relative stereo)
